Consider 7 molecules from ChEMBL document CHEMBL4312018, “Novel benzimidazole phosphonates as potential inhibitors of protein prenylation” (Bioorg Med Chem Lett, 2019).

The structures appear in SMILES notation. pIC50: −log10 of the molar value. Activity calls are given as the source filed them.

The target of assay [1] is T1, Geranylgeranyl transferase type I (Homo sapiens) (UniProt P49354+P53609). The assay is described as follows: Inhibition of GGtase-1 in human RPMI8226 cells assessed as disruption of Rap1a geranylgeranylation at 0.5 uM after 48 hrs by immunoblot analysis. Format: cell-based. In general terms: Immunoblotting shows a protein as a band on a membrane.
In assay [2] the target is T2, Protein farnesyltransferase (Homo sapiens) (UniProt P49354+P49356). Briefly: Inhibition of FTase in human RPMI8226 cells assessed as disruption of H-ras farnesylation at 0.5 uM after 48 hrs by immunoblot analysis. In kind it is cell-based.
The target of assay [3] is T1, Geranylgeranyl transferase type I (Homo sapiens). Briefly: Inhibition of GGtase-1 in human RPMI8226 cells assessed as disruption of Rap1a geranylgeranylation after 48 hrs immunoblot analysis. Format: cell-based.
For assay [4], the target named is T3, Farnesyl pyrophosphate synthase (Homo sapiens) (UniProt P14324).
T3 sequence (whole entry): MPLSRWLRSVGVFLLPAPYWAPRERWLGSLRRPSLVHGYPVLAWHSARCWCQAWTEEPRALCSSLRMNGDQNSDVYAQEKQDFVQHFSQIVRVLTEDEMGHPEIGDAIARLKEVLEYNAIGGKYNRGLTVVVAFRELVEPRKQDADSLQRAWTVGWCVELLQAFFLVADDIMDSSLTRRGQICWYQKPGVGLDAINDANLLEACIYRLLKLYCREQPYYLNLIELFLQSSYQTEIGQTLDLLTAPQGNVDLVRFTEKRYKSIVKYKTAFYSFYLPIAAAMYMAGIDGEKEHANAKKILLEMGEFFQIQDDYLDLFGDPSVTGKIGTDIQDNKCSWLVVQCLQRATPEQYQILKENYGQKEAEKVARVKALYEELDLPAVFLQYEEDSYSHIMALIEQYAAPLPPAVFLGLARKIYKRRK
Briefly: Inhibition of FDPS in human RPMI8226 cells assessed as unmodified Rap1a level at =< 1 mM after 48 hrs by immunoblot analysis. In kind it is cell-based. The procedure, abridged: (§1)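 RPMI-8226 cells were exposed for 48 h. The lowest effective concentration counts only when two read-outs agree. Unmodified Rap1a must be visible on immunoblot of whole-cell lysate, using an antibody that detects only unmodified protein.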

Assay [5] concerns the target T4, Geranylgeranyl transferase type-2 (Homo sapiens) (UniProt P53611+Q92696). Briefly: Inhibition of GGtase-2 in human RPMI8226 cells assessed as decrease in Rab6 level at =< 1 mM after 48 hrs by immunoblot analysis relative to control. Format: cell-based. The procedure, abridged: (§2)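 After 48 h treatment, RPMI-8226 cells were extracted with Triton X-114 to give a detergent (membrane) fraction, which was immunoblotted for Rab6. Rab6 band density was normalized to calnexin and expressed relative to untreated cells. Blots are representative of three independent studies.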

Assay [6] has as its target T3, Farnesyl pyrophosphate synthase (Homo sapiens). Briefly: Inhibition of FDPS in human RPMI8226 cells assessed as increase in intracellular lambda chain level at =< 1mM after 48 hrs by ELISA. Format: cell-based. The procedure, abridged: (§3)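 RPMI-8226 cells were exposed for 48 h, and intracellular lambda light chain was measured by ELISA as percent of untreated control. The lowest effective concentration also requires unmodified Rap1a to be visible on whole-cell-lysate immunoblot with an unmodified-specific antibody. The ELISA rise must be statistically significant.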

Assay [7] deals with geranylgeranyltransferase type-I (Rattus norvegicus, UniProt P53610+Q04631). Briefly: Inhibition of recombinant rat GGtase-1 expressed in Escherichia coli using dansyl-GCVLL as substrate after 1.5 hrs by spectrofluorimetric analysis.
Assay [8] concerns the target T5, Farnesyl pyrophosphate synthase (Homo sapiens, UniProt P14324).
T5 sequence (P14324 whole entry): T3 sequence (whole entry)
The assay is described as follows: Inhibition of FDPS (unknown origin) using [14C] IPP and GPP as substrate preincubated for 10 mins followed by substrate addition and measured after 30 min by liquid scintillation counting method.

Assay [9] concerns the target Protein farnesyltransferase (Rattus norvegicus, UniProt Q02293+Q04631). The assay is described as follows: Inhibition of recombinant rat FTase expressed in Escherichia coli using dansyl-GCVLS as substrate after 1.5 hrs by spectrofluorimetric analysis.
Assay [10] addresses T2, Protein farnesyltransferase (Homo sapiens). Briefly: Inhibition of FTase in human RPMI8226 cells assessed as disruption of H-ras farnesylation after 48 hrs by immunoblot analysis. In kind it is cell-based.
For assay [11], the target named is T4, Geranylgeranyl transferase type-2 (Homo sapiens). The assay is described as follows: Inhibition of GGtase-2 in human RPMI8226 cells assessed as increase in intracellular lambda chain at =< 1 mM level after 48 hrs by ELISA. Format: cell-based. The procedure, abridged:
(§4)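 RPMI-8226 cells were incubated 48 h with the compound or medium alone. Intracellular lambda light chain was quantified by ELISA and expressed as percent of untreated control (mean ± SD, n=3). Significance versus control was judged by t-test, p<0.05.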
On the technique in general: An ELISA detects its analyte on a solid surface through an enzyme-linked reagent.

Assay [12] addresses T6, Geranylgeranyl pyrophosphate synthase (Homo sapiens, UniProt O95749).
T6 sequence (O95749 whole entry): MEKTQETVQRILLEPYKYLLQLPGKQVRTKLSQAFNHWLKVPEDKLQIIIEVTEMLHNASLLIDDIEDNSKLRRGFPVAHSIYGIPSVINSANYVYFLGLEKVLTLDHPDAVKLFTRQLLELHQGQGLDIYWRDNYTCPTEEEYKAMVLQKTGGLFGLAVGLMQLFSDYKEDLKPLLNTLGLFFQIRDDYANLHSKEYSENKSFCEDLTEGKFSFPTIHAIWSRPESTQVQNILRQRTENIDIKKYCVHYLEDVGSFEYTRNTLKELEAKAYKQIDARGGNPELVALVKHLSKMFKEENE
The assay is described as follows: Inhibition of GGDPS (unknown origin) using [14C] IPP and FPP as substrate preincubated for 10 mins followed by substrate addition and measured after 30 min by liquid scintillation counting method.

Assay [13] has as its target T7, Geranylgeranyl transferase type-2 (Rattus norvegicus, UniProt Q08602+Q08603).
T7 sequence (Q08603 whole entry): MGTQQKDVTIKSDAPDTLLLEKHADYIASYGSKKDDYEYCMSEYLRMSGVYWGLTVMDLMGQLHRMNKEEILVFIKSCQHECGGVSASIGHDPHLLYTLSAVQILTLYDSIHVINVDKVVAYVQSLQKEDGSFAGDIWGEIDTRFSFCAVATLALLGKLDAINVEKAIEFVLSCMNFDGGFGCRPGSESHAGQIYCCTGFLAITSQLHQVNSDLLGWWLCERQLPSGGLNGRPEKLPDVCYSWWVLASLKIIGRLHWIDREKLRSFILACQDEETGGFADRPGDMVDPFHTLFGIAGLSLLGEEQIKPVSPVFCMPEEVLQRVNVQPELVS
T7 sequence (Q08602 whole entry): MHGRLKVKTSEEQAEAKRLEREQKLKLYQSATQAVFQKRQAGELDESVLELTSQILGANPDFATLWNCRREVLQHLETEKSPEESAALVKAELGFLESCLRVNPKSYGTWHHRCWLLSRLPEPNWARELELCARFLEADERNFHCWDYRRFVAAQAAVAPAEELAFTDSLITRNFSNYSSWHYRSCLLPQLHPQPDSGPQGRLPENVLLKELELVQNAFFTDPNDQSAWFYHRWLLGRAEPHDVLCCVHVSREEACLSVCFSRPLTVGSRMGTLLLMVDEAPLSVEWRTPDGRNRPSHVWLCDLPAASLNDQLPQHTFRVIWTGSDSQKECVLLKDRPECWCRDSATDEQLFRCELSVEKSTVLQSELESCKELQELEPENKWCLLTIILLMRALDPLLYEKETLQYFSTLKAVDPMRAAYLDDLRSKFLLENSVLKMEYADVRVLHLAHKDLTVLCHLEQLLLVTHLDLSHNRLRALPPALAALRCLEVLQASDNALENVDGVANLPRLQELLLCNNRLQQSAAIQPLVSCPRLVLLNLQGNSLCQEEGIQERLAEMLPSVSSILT
The assay is described as follows: Inhibition of recombinant rat RabGGTase expressed in Escherichia coli using Rab7 as substrate and [3H]geranylgeranyl pyrophosphate after 20 mins by liquid scintillation analysis.

Assay [14] addresses T4, Geranylgeranyl transferase type-2 (Homo sapiens). Briefly: Inhibition of GGtase-2 in human cells assessed as decrease in Rab6 level at =< 5 mM after 48 hrs by immunoblot analysis relative to control. In kind it is cell-based. The procedure, abridged: as §2
Assay [15] has the same target. Briefly: Inhibition of GGtase-2 in human cells assessed as increase in intracellular lambda chain at =< 5 mM level after 48 hrs by ELISA. In kind it is cell-based. The procedure, abridged: as §4
Assay [16] deals with T3, Farnesyl pyrophosphate synthase (Homo sapiens). The assay is described as follows: Inhibition of FDPS in human RPMI8226 cells assessed as increase in intracellular lambda chain level at =< 5 mM after 48 hrs by ELISA. Format: cell-based. The procedure, abridged:
as §3

The target is the same in assay [17]. Briefly: Inhibition of FDPS in human RPMI8226 cells assessed as unmodified Rap1a level at =< 5 mM after 48 hrs by immunoblot analysis. Format: cell-based. The procedure, abridged:
as §1

Assay [18] has as its target T2, Protein farnesyltransferase (Homo sapiens). Briefly: Inhibition of FTase in human RPMI8226 cells assessed as disruption of H-ras farnesylation at 10 to 100 uM incubated for 48 hrs by immunoblot analysis. In kind it is cell-based.
For assay [19] the target is unchanged. The assay is described as follows: Inhibition of FTase in human RPMI8226 cells assessed as disruption of H-ras farnesylation at 10 to 100 uM after 48 hrs in presence of lovastatin by immunoblot analysis. Format: cell-based. The procedure, abridged: (§5)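 Whole-cell lysates were then immunoblotted for H-Ras and unmodified Rap1a, using an antibody specific to the unprenylated protein. β-tubulin was the loading control.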

Assay [20] has as its target T4, Geranylgeranyl transferase type-2 (Homo sapiens). The assay is described as follows: Inhibition of GGtase-2 in human RPMI8226 cells assessed as accumulation of intracellular lambda light chain level at 10 to 100 uM after 48 hrs by immunoblot analysis. Format: cell-based.
Assay [21] has the same target. Briefly: Inhibition of GGtase-2 in human cells assessed as minimum effective dose causing => 20% decrease in Rab6 level after 48 hrs by immunoblot analysis. In kind it is cell-based. The procedure, abridged: (§6)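 The lowest effective concentration in RPMI-8226 cells after 48 h requires both criteria below: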
Assay [22] deals with T1, Geranylgeranyl transferase type I (Homo sapiens). The assay is described as follows: Inhibition of GGtase-1 in human RPMI8226 cells assessed as disruption of Rap1a geranylgeranylation at 10 to 100 uM after 48 hrs in presence lovastatin by immunoblot analysis. Format: cell-based. The procedure, abridged:
as §5

Assay [23] has the same target. The assay is described as follows: Inhibition of GGtase-1 in human RPMI8226 cells assessed as disruption of Rap1a geranylgeranylation at 10 to 100 uM incubated for 48 hrs by immunoblot analysis. Format: cell-based.
The target in assay [24] is T3, Farnesyl pyrophosphate synthase (Homo sapiens).
The target is the same in assay [25]. This is another data set of the same source.
The species named for the next assay is Homo sapiens. The assay is described as follows: Selectivity ratio of IC50 for GGDPS (unknown origin) to IC50 for FDPS (unknown origin).
Assay [26] deals with T4, Geranylgeranyl transferase type-2 (Homo sapiens). Briefly: Inhibition of GGtase-2 in human cells assessed as minimum effective dose required for increase in intracellular lambda chain level after 48 hrs by ELISA. In kind it is cell-based. The procedure, abridged:
as §6

Consider `CC[C@H](C)C(=O)O[C@H]1C[C@@H](C)C=C2C=C[C@H](C)[C@H](CC[C@@H]3C[C@@H](O)CC(=O)O3)[C@H]21`, for which the inhibition entry in assay [1] and in assay [2] was “Active” each time.

As usually defined, the pIC50 is the IC50 on a negative log10 scale, so that one unit is a factor of ten. On to `CC(Cn1cnc2ccccc21)(P(=O)(O)O)P(=O)(O)O`, for which the inhibition entry in assay [3], in assay [4], in assay [5], in [6], in assay [10] and in assay [11] was “inactive” throughout. Besides, the pIC50 in assay [7] is under 3.00; in [8], 6.00; in assay [9], under 3.00; in assay [12], under 4.00; in [13] it was under 3.00.

`Cc1cc2ncn(CC(C(=O)O)P(=O)(O)O)c2cc1C` (stereo unspecified): the pIC50 in [7] was under 3.00; in [8], under 4.00; in assay [9], under 3.00; in assay [12] it was under 4.00; in [13], under 3.00. Also, the inhibition entry in assay [14], in assay [15], in [16] and in assay [17] was “inactive” in each case.

In the case of `O=C(O)C(Cn1cnc2cc(F)c(F)cc21)P(=O)(O)O` (stereo unspecified), the pIC50 in assay [7] was 3.84; in assay [8], under 4.00; in assay [9], 3.35; in assay [12], under 4.00; in assay [13], under 3.00. Moreover, the inhibition entry in assay [14], in [15], in assay [16] and in assay [17] was “inactive” each time.

Take `O=P(O)(O)C(Cn1cnc2ccccc21)P(=O)(O)O`: the inhibition result in [18], in [19], in [20], in [22] and in assay [23] was “Active” throughout. Also, the pIC50 in assay [7] was under 3.00; in [8], 7.62; in assay [9], 3.08; in assay [12], 4.69; in assay [13], under 3.00. Further, in [21], the LED was 0.025 mM.

Regarding `O=P(O)(O)C(Cn1cnc2cc(F)c(F)cc21)P(=O)(O)O`, the LED in assay [24], in [21], in [25] and in assay [26] was 0.5 mM throughout. Moreover, the pIC50 was 3.91 in assay [7]; 6.82 in [8]; 3.47 in assay [9]; 4.06 in assay [12]; 3.13 in assay [13]. Also, in the assay listed under Homo sapiens, the Ratio IC50 amounted to 580.

With `CC(Cn1cnc2ccccc21)(C(=O)O)P(=O)(O)O` (stereo unspecified), the LED in assay [24], in assay [21], in assay [25] and in [26] was 5 mM throughout. The pIC50 is under 3.00 in [7]; under 4.00 in assay [8]; under 3.00 in [9]; under 4.00 in [12]; 3.09 in assay [13].
